{"source": "paper PMC13487472", "about": "(Blood, 2026)", "test_system": "ALL-SIL", "experiment": "CTG assay in ALL-SIL", "format": "cell-based", "conditions": "ABL-fusion-positive cell line, 72 hrs", "in_short": "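After 72 h, an equal volume of CellTiter-Glo was added and luminescence read as an ATP-based proxy for cell number. Signals were normalised to DMSO controls; triplicates; LC50 fitted with a 4-parameter dose-response model.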"}
{"smiles": "Cc1nc(Nc2ncc(C(=O)Nc3c(C)cccc3Cl)s2)cc(N2CCN(CCO)CC2)n1", "note": "[dasatinib]", "values": [{"measurement": "Cytotoxicity in ALL-SIL", "result": "highly sensitive"}]}
